Test results published in ChEMBL document CHEMBL3739379, “Anti-Candida activity and cytotoxicity of a large library of new N-substituted-1,3-thiazolidin-4-one derivatives” (Eur J Med Chem, 2016).
Converted amounts (≈) assume the structure as drawn.

Assays:
[1] = Cytotoxicity against human Hep2 cells assessed as cell survival at 0.5 ug/ml after 24 hrs by trypan blue exclusion test (reference value: 87 to 94%); assay type: cell-based, HEp-2; details: read-out: Survival
Candida parapsilosis = test: Antifungal activity against Candida parapsilosis clinical isolate after 24 hrs by sabouraud dextrose broth based microdilution method; assay type: functional; details: Lodderomyces parapsilosis
Outline: (§1)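 Clinical isolates identified by conventional methods and subcultured for purity. Broth microdilution per NCCLS in Sabouraud dextrose broth; compounds dissolved in DMSO and serially diluted; inoculum 10^3/mL. Controls: fungi without compound, medium only. Incubated 24 h at 37 °C. MIC is the lowest concentration with complete growth inhibition by unaided eye. Values are geometric means over isolates per species.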

Klebsiella oxytoca = test: Antibacterial activity against Klebsiella oxytoca after 18 to 22 hrs by broth microdilution method; assay type: functional
Outline: (§2)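 Broth microdilution per NCCLS in Mueller-Hinton II broth; isolates subcultured for purity. Compounds dissolved in DMSO, serial dilutions 256 to 0.5 µg/mL; inoculum 10^5/mL. Controls: organism without compound, medium only. Incubation 18 to 22 h at 35 °C. MIC is the lowest concentration giving complete growth inhibition, read by unaided eye.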

Staphylococcus warneri = test: Antibacterial activity against Staphylococcus warneri after 18 to 22 hrs by broth microdilution method; assay type: functional; outline: as §2
Pichia kudriavzevii = test: Antifungal activity against Candida krusei clinical isolate after 24 hrs by sabouraud dextrose broth based microdilution method; assay type: functional; outline: as §1
[2] = Cytotoxicity against human Hep2 cells assessed as cell survival at 50 ug/ml after 24 hrs by trypan blue exclusion test (reference value: 87 to 94%); assay type: cell-based, HEp-2; details: read-out: Survival
Nakaseomyces glabratus = test: Antifungal activity against Candida glabrata clinical isolate after 24 hrs by sabouraud dextrose broth based microdilution method; assay type: functional; outline: as §1
Escherichia coli = test: Antibacterial activity against Escherichia coli at after 18 to 22 hrs by broth microdilution method; assay type: functional; outline: as §2
Candida tropicalis = test: Antifungal activity against Candida tropicalis clinical isolate after 24 hrs by sabouraud dextrose broth based microdilution method; assay type: functional; outline: as §1
[3] = Cytotoxicity against human Hep2 cells assessed as cell survival at 0.05 ug/ml after 24 hrs by trypan blue exclusion test (reference value: 87 to 94%); assay type: cell-based, HEp-2; details: read-out: Survival
Staphylococcus aureus = test: Antibacterial activity against Staphylococcus aureus after 18 to 22 hrs by broth microdilution method; assay type: functional; outline: as §2
Enterobacter sp. = test: Antibacterial activity against Enterobacter sp. after 18 to 22 hrs by broth microdilution method; assay type: functional; outline: as §2
Enterococcus faecalis = test: Antibacterial activity against […] faecalis after 18 to 22 hrs by broth microdilution method; assay type: functional; outline: as §2
[Candida] sake = Antifungal activity against Candida sake clinical isolate after 24 hrs by sabouraud dextrose broth based microdilution method; assay type: functional; details: Fermentozyma sake; outline: as §1
[4] = Cytotoxicity against human Hep2 cells assessed as cell survival after 24 hrs by trypan blue exclusion method; assay type: cell-based, HEp-2
Outline: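 Hep2 cells grown in DMEM with 10% FBS and 1% streptomycin-penicillin at 37 °C, 5% CO2, used at 60-70% confluency. Seeded at 1 x 10^5/mL and exposed 24 h to five concentrations (0.05-100 µg/mL), DMSO ≤0.5%. Controls: medium alone, DMSO, 1 mM nitroprusside. Cells scraped, recovered 30 min, stained 1:1 with 0.4% Trypan blue, counted by two operators. Means of ≥3 independent experiments.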

[5] = Cytotoxicity against human Hep2 cells assessed as cell survival at 5 ug/ml after 24 hrs by trypan blue exclusion test (reference value: 87 to 94%); assay type: cell-based, HEp-2; details: read-out: Survival
[6] = tested on: Staphylococcus haemolyticus; test: Antibacterial activity against Staphylococcus haemolyticus after 18 to 22 hrs by broth microdilution method; assay type: functional; outline: as §2
[7] = Cytotoxicity against human Hep2 cells assessed as cell survival at 100 ug/ml after 24 hrs by trypan blue exclusion test (reference value: 87 to 94%); assay type: cell-based, HEp-2; details: read-out: Survival
Proteus mirabilis = test: Antibacterial activity against Proteus mirabilis after 18 to 22 hrs by broth microdilution method; assay type: functional; outline: as §2
Candida albicans = test: Antifungal activity against Candida albicans clinical isolate after 24 hrs by sabouraud dextrose broth based microdilution method; assay type: functional; outline: as §1
[8] = Selectivity index, ratio of CC50 for human Hep2 cells to MIC for Candida glabrata; parameters: species or system HEp-2
Outline: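 Ratio of CC50 from the 24 h Trypan blue assay on Hep2 cells to the MIC against C. glabrata from the 24 h, 37 °C Sabouraud broth microdilution.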

Row | Compound | viability at 24 h, 0.5 ug/ml [1] [%] | MIC (Candida parapsilosis) [µg/mL] | MIC (Klebsiella oxytoca) [µg/mL] | MIC (Staphylococcus warneri) [µg/mL] | MIC (Pichia kudriavzevii) [µg/mL] | viability at 24 h, 50 ug/ml [2] [%] | MIC (Nakaseomyces glabratus) [µg/mL] | MIC (Escherichia coli) [µg/mL] | MIC (Candida tropicalis) [µg/mL] | viability at 24 h, 0.05 ug/ml [3] [%] | MIC (Staphylococcus aureus) [µg/mL] | MIC (Enterobacter sp.) [µg/mL] | MIC (Enterococcus faecalis) [µg/mL] | MIC ([Candida] sake) [µg/mL] | CC50 at 24 h [4] [µg/mL] | viability at 24 h, 5 ug/ml [5] [%] | MIC [6] [µg/mL] | viability at 24 h, 100 ug/ml [7] [%] | MIC (Proteus mirabilis) [µg/mL] | MIC (Candida albicans) [µg/mL] | also measured
1 | CCCCC/C(C)=N/N=C1\SCC(=O)N1Cc1ccc([N+](=O)[O-])cc1 | 93.5 | 2 (≈ 5.52 µM) | > 256 | > 256 | 2 (≈ 5.52 µM) | 0 | 1 (≈ 2.76 µM) | > 256 | 64 (≈ 177 µM) | 95.4 | > 256 | > 256 | > 256 | 2 (≈ 5.52 µM) | 35 (≈ 96.6 µM) | 87 | > 256 | 0 | > 256 | 4 (≈ 11 µM) | 
2 | C/C(=N\N=C1/SCC(=O)N1CN1C(=O)c2ccccc2C1=O)c1ccccn1 |  | 4 (≈ 10.2 µM) | > 256 | > 256 | 32 (≈ 81.3 µM) |  | 32 (≈ 81.3 µM) | > 256 | 2 (≈ 5.08 µM) |  | > 256 | > 256 | > 256 | 4 (≈ 10.2 µM) |  |  | > 256 |  | > 256 | 2 (≈ 5.08 µM) | 
3 | C/C(=N\N=C1/SCC(=O)N1CN1C(=O)c2ccccc2C1=O)c1ccccc1 |  | 8 (≈ 20.4 µM) | > 256 | > 256 | 8 (≈ 20.4 µM) |  | 8 (≈ 20.4 µM) | > 256 | 8 (≈ 20.4 µM) |  | > 256 | > 256 | > 256 | 8 (≈ 20.4 µM) |  |  | > 256 |  | > 256 | 2 (≈ 5.1 µM) | 
4 | O=C1c2ccccc2C(=O)N1CN1C(=O)CS/C1=N\N=C\c1cccc2ccccc12 |  | 128 (≈ 299 µM) | > 256 | > 256 | 128 (≈ 299 µM) |  | 16 (≈ 37.3 µM) | > 256 | 128 (≈ 299 µM) |  | > 256 | > 256 | > 256 | 128 (≈ 299 µM) |  |  | > 256 |  | > 256 | 256 (≈ 597 µM) | 
5 | C/C(CC(C)C)=N\N=C1/SCC(=O)N1Cc1cccc2ccccc12 | 91 | 2 (≈ 5.66 µM) | > 256 | > 256 | 2 (≈ 5.66 µM) | 73.6 | 1 (≈ 2.83 µM) | > 256 | 64 (≈ 181 µM) | 93.2 | > 256 | > 256 | > 256 | 4 (≈ 11.3 µM) | 95 (≈ 269 µM) | 87.5 | > 256 | 46 | > 256 | 4 (≈ 11.3 µM) | Selectivity Index [8]: 95
6 | O=C1c2ccccc2C(=O)N1CN1C(=O)CS/C1=N\N=C\c1cccnc1 |  | 16 (≈ 42.2 µM) | > 256 | > 256 | 8 (≈ 21.1 µM) |  | 8 (≈ 21.1 µM) | > 256 | 16 (≈ 42.2 µM) |  | > 256 | > 256 | > 256 | 32 (≈ 84.3 µM) |  |  | > 256 |  | > 256 | 256 (≈ 675 µM) | 
7 | O=C1CS/C(=N\N=C2CCCC2)N1Cc1ccc([N+](=O)[O-])cc1 | 88 | 16 (≈ 48.1 µM) | > 256 | > 256 | 8 (≈ 24.1 µM) | 0 | 16 (≈ 48.1 µM) | > 256 | 1 (≈ 3.01 µM) | 95 | > 256 | > 256 | > 256 | 16 (≈ 48.1 µM) | 28 (≈ 84.2 µM) | 51 | > 256 | 0 | > 256 | 2 (≈ 6.02 µM) | 
8 | CC(C)=N/N=C1\SCC(=O)N1CN1C(=O)c2ccccc2C1=O | 73 | 2 (≈ 6.05 µM) | > 256 | > 256 | 2 (≈ 6.05 µM) | 0 | 1 (≈ 3.03 µM) | > 256 | 1 (≈ 3.03 µM) | 86 | > 256 | > 256 | > 256 | 2 (≈ 6.05 µM) | 22 (≈ 66.6 µM) | 61 | > 256 | 0 | > 256 | 4 (≈ 12.1 µM) | 
9 | C/C(CC(C)C)=N\N=C1/SCC(=O)N1Cc1ccc([N+](=O)[O-])cc1 | 92.5 | 2 (≈ 5.74 µM) | > 256 | > 256 | 2 (≈ 5.74 µM) | 0 | 1 (≈ 2.87 µM) | > 256 | 32 (≈ 91.8 µM) | 93 | > 256 | > 256 | > 256 | 4 (≈ 11.5 µM) | 32 (≈ 91.8 µM) | 82 | > 256 | 0 | > 256 | 1 (≈ 2.87 µM) | 
10 | C/C(=N\N=C1/SCC(=O)N1CN1C(=O)c2ccccc2C1=O)c1cccs1 |  | 4 (≈ 10 µM) | > 256 | > 256 | 4 (≈ 10 µM) |  | 32 (≈ 80.3 µM) | > 256 | 2 (≈ 5.02 µM) |  | > 256 | > 256 | > 256 | 8 (≈ 20.1 µM) |  |  | > 256 |  | > 256 | 4 (≈ 10 µM) | 
11 | C/C(CC(C)C)=N\N=C1/SCC(=O)N1CN1C(=O)c2ccccc2C1=O | 92.8 | 2 (≈ 5.37 µM) | > 256 | > 256 | 2 (≈ 5.37 µM) | 79 | 1 (≈ 2.68 µM) | > 256 | 64 (≈ 172 µM) | 94 | > 256 | > 256 | > 256 | 2 (≈ 5.37 µM) | 99 (≈ 266 µM) | 90 | > 256 | 47 | > 256 | 2 (≈ 5.37 µM) | Selectivity Index [8]: 99
12 | O=C1c2ccccc2C(=O)N1CN1C(=O)CS/C1=N\N=C\c1ccc2c(c1)OCO2 |  | 128 (≈ 303 µM) | > 256 | > 256 | 32 (≈ 75.8 µM) |  | 8 (≈ 18.9 µM) | > 256 | 8 (≈ 18.9 µM) |  | > 256 | > 256 | > 256 | 128 (≈ 303 µM) |  |  | > 256 |  | > 256 | 8 (≈ 18.9 µM) | 
